In the array DNA melting data of Ke et al. (doi:10.1101/2024.01.08.574731):

Tests used:
[1] = melting temperature; fluorescence melt of hairpins on a sequencing array, two-state fit, raised by 9.35 °C to match UV melts; details: sodium 0.088 M
Summary of the method: (§1)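 With Cy3 and quencher oligos annealed, library hairpins on a sequenced MiSeq flow cell were imaged for Cy3 fluorescence in 50 mM Na-HEPES pH 8.0, 25 mM NaCl, in 2.5 °C steps up to 60 °C. Melting temperature and folding enthalpy were derived from bootstrapped two-state fits of signals normalised to pre-quench Cy3 and to control constructs. Four replicates were combined by inverse variance, with fitted temperatures raised by 9.35 °C to match UV melts.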

[2] = folding enthalpy; higher = less favourable; fluorescence melt of hairpins on a sequencing array, two-state fit; details: sodium 0.088 M
Summary of the method: as §1

GGCCTATCGAAAGATGCC (((..(((....)))))) showed a Tm [1] of 36.1 °C and a folding enthalpy [2] of -22.8 kcal/mol.

Work on GGTTACGAAAGTAATACC ((((((....)))..))) yielded a Tm [1] of 33.5 °C and a folding enthalpy [2] of -14.9 kcal/mol.

With GTCGACGAAAGTCCTGAC ((((((....)))..))) the Tm [1] was 31.6 °C and the folding enthalpy [2] was -12.9 kcal/mol.

GATCAAGTTCTTGATC ((((((....)))))) gave a Tm [1] of 49.7 °C and a folding enthalpy [2] of -38.6 kcal/mol.

Work on GTTAGTGGAAACATTAAC ((((.((....)).)))) yielded a Tm [1] of 32.5 °C and a folding enthalpy [2] of -19.2 kcal/mol.

GATCCCACATGGGATC ((((((....)))))) gave a Tm [1] of 60.8 °C and a folding enthalpy [2] of -45.5 kcal/mol.

In the case of GGATTCACGAAAGTGTCC (((..(((....)))))), the Tm [1] is reported as 29.8 °C and the folding enthalpy [2] is reported as -12.5 kcal/mol.

With GCAATGCGAAAGCGTAGC ((.(.((....)).).)) the Tm [1] was 42.7 °C and the folding enthalpy [2] was -15.8 kcal/mol.

GAGGATGAAAATCCTC ((((((....)))))) gave a Tm [1] of 54.7 °C and a folding enthalpy [2] of -37 kcal/mol.

In the case of GCATAGGGAAACTTATGC (((((.(....).))))), the Tm [1] is reported as 41.6 °C and the folding enthalpy [2] is reported as -29.2 kcal/mol.

For GATCGTTTTCACGATC ((((((....)))))), the Tm [1] was 55.4 °C and the folding enthalpy [2] was -45.2 kcal/mol.

GCAATAACGAAAGTTTGC (((..(((....)))))) gave a Tm [1] of 41.3 °C and a folding enthalpy [2] of -26 kcal/mol.

With GATCTTAGGAAGATC ((((((...)))))) the Tm [1] was 43.3 °C and the folding enthalpy [2] was -30.5 kcal/mol.

GGGCACGAAAGTGTGCCC ((((((....)))..))) showed a Tm [1] of 64.5 °C and a folding enthalpy [2] of -27.1 kcal/mol.

Work on GTTGTGGGAAACTACAGC (.(((.(....).))).) yielded a Tm [1] of 32 °C and a folding enthalpy [2] of -16.8 kcal/mol.

In the case of GTAACTCGAAAGAGGTAC (((.(((....))).))), the Tm [1] is reported as 51.6 °C and the folding enthalpy [2] is reported as -28.7 kcal/mol.

In the case of GTCCCAGGAAACTGGGAC (((((((....))))))), the Tm [1] is reported as 68.8 °C and the folding enthalpy [2] is reported as -35.7 kcal/mol.

Work on GTCTGCGAAAGCAGCGAC ((((((....)))..))) yielded a Tm [1] of 60.6 °C and a folding enthalpy [2] of -12.5 kcal/mol.

Sequence GGGACCCCGAAAGGGCCC (((..(((....)))))) has a Tm [1] of 58.6 °C and a folding enthalpy [2] of -20.3 kcal/mol.

Work on GATCTGACGCCAGATC ((((((....)))))) yielded a Tm [1] of 48.6 °C and a folding enthalpy [2] of -33.5 kcal/mol.

With GATCGGGATTCCGATC ((((((....)))))) the Tm [1] was 57.5 °C and the folding enthalpy [2] was -39.7 kcal/mol.

Work on GAACGAGGAAACTCGCTC ((.((((....)))).)) yielded a Tm [1] of 38.9 °C and a folding enthalpy [2] of -20.5 kcal/mol.

In the case of GACCGCGAAAGCGCCGTC ((((((....)))..))), the Tm [1] is reported as 36.6 °C and the folding enthalpy [2] is reported as -14.1 kcal/mol.

GAGGCCGAAAGGCCCCTC ((((((....)))..))) showed a Tm [1] of 49.7 °C and a folding enthalpy [2] of -9.61 kcal/mol.

GGAGAACGAAAGTTTCC (((.(((....)))))) gave a Tm [1] of 33.4 °C and a folding enthalpy [2] of -19.7 kcal/mol.

Work on GCTATCGAAAGATGTAGC ((((((....)))..))) yielded a Tm [1] of 36.9 °C and a folding enthalpy [2] of -28.9 kcal/mol.

With GTGCTTCGAAAGAACCAC (((.(((....))).))) the Tm [1] was 34.8 °C and the folding enthalpy [2] was -27.8 kcal/mol.

For GCTTGTGAAAACAAGC ((((((....)))))), the Tm [1] was 63.5 °C and the folding enthalpy [2] was -34.3 kcal/mol.

In the case of GGGGACGCGAAAGCGCCC (((..(((....)))))), the Tm [1] is reported as 60 °C and the folding enthalpy [2] is reported as -12.9 kcal/mol.

GCACTCGAAAGAGCATGC ((((((....)))..))) gave a Tm [1] of 35.2 °C and a folding enthalpy [2] of -14.4 kcal/mol.

For GCAACCGAAAGGTGATGC ((((((....)))..))), the Tm [1] was 43.2 °C and the folding enthalpy [2] was -18.5 kcal/mol.

Sequence GTTGTTACGAAAGTAAAC (((..(((....)))))) has a Tm [1] of 44.2 °C and a folding enthalpy [2] of -27.2 kcal/mol.

GCTACCGGAAACGACAGC (((..((....))..))) showed a Tm [1] of 27.5 °C and a folding enthalpy [2] of -15.8 kcal/mol.

Sequence GGGGTTCGAAAGAAACCC (((.(((....))).))) has a Tm [1] of 59.5 °C and a folding enthalpy [2] of -41.3 kcal/mol.

Work on GCGGGAGTCCGC ((((....)))) yielded a Tm [1] of 55.7 °C and a folding enthalpy [2] of -23.6 kcal/mol.

With GAACACGGAAACATGTTC (((((.(....).))))) the Tm [1] was 35.1 °C and the folding enthalpy [2] was -28 kcal/mol.

For GTCACAACGAAAGTTGAC (((..(((....)))))), the Tm [1] was 33.2 °C and the folding enthalpy [2] was -11.7 kcal/mol.

For GGGATCGGAAACAATCCC (((((.(....).))))), the Tm [1] was 40.6 °C and the folding enthalpy [2] was -30.9 kcal/mol.

GATCAATTGCTTGATC ((((((....)))))) showed a Tm [1] of 43.5 °C and a folding enthalpy [2] of -33.7 kcal/mol.

With GAGTACCGAAAGGTCTC (((.(((....)))))) the Tm [1] was 48.7 °C and the folding enthalpy [2] was -21.6 kcal/mol.

Work on GAGGGGCCGAAAGGCCTC (((..(((....)))))) yielded a Tm [1] of 46.4 °C and a folding enthalpy [2] of -7.41 kcal/mol.

GAATGGCGAAAGCCTTTC (((.(((....))).))) gave a Tm [1] of 47.2 °C and a folding enthalpy [2] of -21 kcal/mol.

Sequence GAGACTGGAAACGGTCTC (((((.(....).))))) has a Tm [1] of 49.9 °C and a folding enthalpy [2] of -46 kcal/mol.

GATCCTAACGAGGATC ((((((....)))))) gave a Tm [1] of 50.6 °C and a folding enthalpy [2] of -44.8 kcal/mol.

In the case of GCCCCCGAAAGGGGTGGC ((((((....)))..))), the Tm [1] is reported as 56.6 °C and the folding enthalpy [2] is reported as -12.8 kcal/mol.

Sequence GACAAGGCGAAAGCCGTC (((..(((....)))))) has a Tm [1] of 40.9 °C and a folding enthalpy [2] of -8.66 kcal/mol.
